Assay results as given in ChEMBL document CHEMBL3352121, “Modulation of Activity Profiles for Largazole-Based HDAC Inhibitors through Alteration of Prodrug Properties” (ACS Med Chem Lett, 2014).

How the values were obtained:
[1] = biological target: T1, Protein deacetylase HDAC6 (Homo sapiens, UniProt Q9UBN7); assay: Inhibition of HDAC6 (unknown origin) incubated for 30 mins in presence of BSA and DTT by fluorescence assay
T1 sequence (Q9UBN7 whole entry): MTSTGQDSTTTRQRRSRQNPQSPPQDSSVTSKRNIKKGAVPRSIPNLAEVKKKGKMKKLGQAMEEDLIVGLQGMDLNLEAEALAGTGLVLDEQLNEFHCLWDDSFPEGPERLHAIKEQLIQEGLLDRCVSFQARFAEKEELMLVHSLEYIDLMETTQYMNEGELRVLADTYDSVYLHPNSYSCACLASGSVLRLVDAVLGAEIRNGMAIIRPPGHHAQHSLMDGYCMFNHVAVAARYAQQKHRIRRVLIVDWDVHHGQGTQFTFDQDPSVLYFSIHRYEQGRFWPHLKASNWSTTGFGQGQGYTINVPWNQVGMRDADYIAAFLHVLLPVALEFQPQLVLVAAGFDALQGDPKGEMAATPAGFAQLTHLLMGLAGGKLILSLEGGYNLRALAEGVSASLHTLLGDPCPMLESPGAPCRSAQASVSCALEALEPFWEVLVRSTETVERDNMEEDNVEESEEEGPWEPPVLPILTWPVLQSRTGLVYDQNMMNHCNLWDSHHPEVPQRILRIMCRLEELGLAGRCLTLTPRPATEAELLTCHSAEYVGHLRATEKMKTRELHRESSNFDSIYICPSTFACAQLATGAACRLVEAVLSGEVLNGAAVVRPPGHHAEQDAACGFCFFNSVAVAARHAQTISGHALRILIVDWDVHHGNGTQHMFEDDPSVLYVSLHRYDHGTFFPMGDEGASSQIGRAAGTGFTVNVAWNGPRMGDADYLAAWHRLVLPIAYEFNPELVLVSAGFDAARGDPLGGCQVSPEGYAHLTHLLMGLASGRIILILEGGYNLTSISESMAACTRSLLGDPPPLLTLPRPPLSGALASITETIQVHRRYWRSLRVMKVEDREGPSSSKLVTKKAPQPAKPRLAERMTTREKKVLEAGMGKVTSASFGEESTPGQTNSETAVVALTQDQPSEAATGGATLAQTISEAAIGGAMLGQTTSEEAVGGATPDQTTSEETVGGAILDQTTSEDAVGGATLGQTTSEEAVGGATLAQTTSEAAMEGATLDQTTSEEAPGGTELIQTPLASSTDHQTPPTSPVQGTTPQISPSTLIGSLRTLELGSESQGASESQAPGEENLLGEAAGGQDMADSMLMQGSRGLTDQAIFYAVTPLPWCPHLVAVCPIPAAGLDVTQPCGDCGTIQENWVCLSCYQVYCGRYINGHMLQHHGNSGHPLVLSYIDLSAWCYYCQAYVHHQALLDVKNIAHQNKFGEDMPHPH
Method in brief: (§1)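 Purified HDAC isoforms were tested up to a maximum of 1 μM. IC50 values are averages of duplicate experiments. Disulfide compounds were pretreated with DTT to reduce the disulfide bond.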

[2] = biological target: T2, Histone deacetylase 7 (Homo sapiens, UniProt Q8WUI4); assay: Inhibition of HDAC7 (unknown origin) incubated for 30 mins in presence of BSA and DTT by fluorescence assay; method in brief: as §1
T2 sequence (Q8WUI4 whole entry): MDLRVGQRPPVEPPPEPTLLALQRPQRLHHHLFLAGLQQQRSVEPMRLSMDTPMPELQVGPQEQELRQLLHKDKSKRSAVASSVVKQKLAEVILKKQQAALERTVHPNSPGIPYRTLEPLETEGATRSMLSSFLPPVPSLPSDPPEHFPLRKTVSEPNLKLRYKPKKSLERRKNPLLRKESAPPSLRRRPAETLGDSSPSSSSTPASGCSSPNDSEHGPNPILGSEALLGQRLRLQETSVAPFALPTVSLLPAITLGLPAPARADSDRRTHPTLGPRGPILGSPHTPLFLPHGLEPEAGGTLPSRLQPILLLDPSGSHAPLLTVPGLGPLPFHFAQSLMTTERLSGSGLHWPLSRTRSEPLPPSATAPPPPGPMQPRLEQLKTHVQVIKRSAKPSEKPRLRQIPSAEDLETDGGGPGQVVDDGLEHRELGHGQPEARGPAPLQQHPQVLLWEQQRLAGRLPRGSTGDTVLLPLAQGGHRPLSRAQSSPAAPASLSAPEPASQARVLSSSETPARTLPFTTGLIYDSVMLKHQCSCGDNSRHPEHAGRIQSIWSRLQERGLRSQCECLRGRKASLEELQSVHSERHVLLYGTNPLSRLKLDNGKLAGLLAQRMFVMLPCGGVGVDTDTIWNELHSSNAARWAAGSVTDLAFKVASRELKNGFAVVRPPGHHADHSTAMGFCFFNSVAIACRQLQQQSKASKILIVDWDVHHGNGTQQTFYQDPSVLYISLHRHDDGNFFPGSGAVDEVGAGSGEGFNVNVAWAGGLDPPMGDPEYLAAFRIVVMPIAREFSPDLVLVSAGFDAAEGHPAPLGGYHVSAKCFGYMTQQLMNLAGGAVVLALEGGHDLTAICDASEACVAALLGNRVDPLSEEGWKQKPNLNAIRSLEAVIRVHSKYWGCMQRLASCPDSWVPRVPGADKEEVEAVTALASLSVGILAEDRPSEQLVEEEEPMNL

[3] = biological target: Histone deacetylase 9 (Homo sapiens, UniProt Q9UKV0); assay: Inhibition of HDAC9 (unknown origin) incubated for 30 mins in presence of BSA and DTT by fluorescence assay; method in brief: as §1
[4] = biological target: T3, Polyamine deacetylase HDAC10 (Homo sapiens, UniProt Q969S8); assay: Inhibition of HDAC10 (unknown origin) incubated for 30 mins in presence of BSA and DTT by fluorescence assay; method in brief: as §1
T3 sequence (Q969S8 whole entry): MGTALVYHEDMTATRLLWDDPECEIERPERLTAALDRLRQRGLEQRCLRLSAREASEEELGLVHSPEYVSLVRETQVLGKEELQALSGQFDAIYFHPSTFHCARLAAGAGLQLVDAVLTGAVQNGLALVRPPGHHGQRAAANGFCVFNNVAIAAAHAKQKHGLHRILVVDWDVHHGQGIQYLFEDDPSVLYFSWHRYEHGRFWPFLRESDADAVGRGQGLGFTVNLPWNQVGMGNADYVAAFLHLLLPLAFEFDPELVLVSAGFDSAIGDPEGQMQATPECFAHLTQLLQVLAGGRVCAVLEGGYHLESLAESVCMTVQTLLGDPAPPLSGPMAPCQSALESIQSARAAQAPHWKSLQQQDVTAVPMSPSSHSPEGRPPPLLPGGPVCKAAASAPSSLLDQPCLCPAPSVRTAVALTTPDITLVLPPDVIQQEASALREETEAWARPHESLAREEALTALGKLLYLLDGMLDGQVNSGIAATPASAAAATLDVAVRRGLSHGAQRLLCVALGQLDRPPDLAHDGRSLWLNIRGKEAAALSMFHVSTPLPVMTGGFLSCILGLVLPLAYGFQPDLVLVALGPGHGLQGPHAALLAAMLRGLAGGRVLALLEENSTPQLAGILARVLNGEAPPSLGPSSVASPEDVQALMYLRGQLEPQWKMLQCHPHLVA

Histone deacetylase 9, sequence (Q9UKV0 whole entry): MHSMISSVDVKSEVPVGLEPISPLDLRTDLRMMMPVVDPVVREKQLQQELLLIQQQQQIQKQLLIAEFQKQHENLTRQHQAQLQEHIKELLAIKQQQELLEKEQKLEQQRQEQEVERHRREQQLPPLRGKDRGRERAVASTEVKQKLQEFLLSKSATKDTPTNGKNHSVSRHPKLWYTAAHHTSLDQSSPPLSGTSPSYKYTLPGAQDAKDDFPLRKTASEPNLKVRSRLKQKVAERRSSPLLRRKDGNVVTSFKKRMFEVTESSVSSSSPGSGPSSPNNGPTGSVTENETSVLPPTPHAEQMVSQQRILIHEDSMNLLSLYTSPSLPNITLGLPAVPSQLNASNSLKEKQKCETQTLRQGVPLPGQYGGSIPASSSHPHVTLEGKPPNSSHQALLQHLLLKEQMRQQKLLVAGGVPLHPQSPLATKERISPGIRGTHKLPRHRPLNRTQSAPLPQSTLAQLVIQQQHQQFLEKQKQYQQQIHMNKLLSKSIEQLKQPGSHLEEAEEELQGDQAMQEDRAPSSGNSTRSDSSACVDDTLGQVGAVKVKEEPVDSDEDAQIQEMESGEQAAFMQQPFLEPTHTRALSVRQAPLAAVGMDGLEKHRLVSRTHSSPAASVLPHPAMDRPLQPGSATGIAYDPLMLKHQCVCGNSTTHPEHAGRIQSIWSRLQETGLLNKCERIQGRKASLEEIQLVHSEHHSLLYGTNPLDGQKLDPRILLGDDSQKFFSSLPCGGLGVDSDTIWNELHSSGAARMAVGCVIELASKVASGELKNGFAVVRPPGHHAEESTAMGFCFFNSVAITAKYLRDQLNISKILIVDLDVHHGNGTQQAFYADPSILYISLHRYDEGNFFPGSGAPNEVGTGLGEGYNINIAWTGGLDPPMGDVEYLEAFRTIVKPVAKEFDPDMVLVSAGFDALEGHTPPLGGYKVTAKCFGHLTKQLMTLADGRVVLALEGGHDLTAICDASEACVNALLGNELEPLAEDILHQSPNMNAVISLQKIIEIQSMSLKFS

IC50 [1] [nM] | IC50 [2] | IC50 [3] | IC50 [4] [nM] | Compound
135 | Not Active | Not Active | 0.5 | CC(C)[C@@H]1NC(=O)[C@]2(C)CSC(=N2)c2csc(n2)CNC(=O)C[C@@H](/C=C/CCSSC[C@H](NC(=O)OC(C)(C)C)C(=O)OC(C)(C)C)OC1=O
61 | Not Active | Not Active | 0.2 | CC(C)[C@@H]1NC(=O)[C@]2(C)CSC(=N2)c2csc(n2)CNC(=O)C[C@@H](/C=C/CCSSCC/C=C/[C@@H]2CC(=O)NCc3nc(cs3)C3=N[C@@](C)(CS3)C(=O)N[C@@H](C(C)C)C(=O)O2)OC1=O
